Data on 17 molecules can be found in ChEMBL document CHEMBL1255542, “Reverse-benzamidine antimalarial agents: design, synthesis, and biological evaluation” (Bioorg Med Chem Lett, 2010).

In experiment [1] the test system is Plasmodium vinckei. In words: Antimalarial activity against Plasmodium vinckei 279BY infected in Swiss mice (Mus musculus) assessed as reduction in parasitemia at 180 mg/kg, po. Details: scale not given: the % may be the effect or the level left. It counts as functional. The method in brief: (§1)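 Female Swiss mice infected with P. vinckei petteri 279BY on day 0. Dosing once daily on days 1–4 post infection, ip or po as given in each line, n = 3 per dose. Parasitemia measured on day 5 and expressed as decrease relative to untreated control. ED50 derived from the dose series.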

The test system of experiment [2] is Plasmodium vinckei. In words: Antimalarial activity against Plasmodium vinckei 279BY infected in Swiss mice (Mus musculus) dosed perorally for 4 consecutive days. Type of experiment: functional. Conditions: ip, in the assay text read “dosed intraperitoneally” for “dosed perorally”. The method in brief:
as §1

A further experiment deals with Plasmodium falciparum. In words: Antimalarial activity against Plasmodium falciparum. It counts as functional, organism-based. The method in brief: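 Chloroquine-sensitive Nigerian strain of P. falciparum; inhibition of in vitro growth; IC50 taken as the mean of at least two independent experiments, each run in duplicate.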
Experiment [3] concerns Plasmodium vinckei. Kind of experiment: Antimalarial activity against Plasmodium vinckei 279BY infected in Swiss mice (Mus musculus) assessed as reduction in parasitemia at 5 mg/kg, intraperitoneally. It counts as functional. Set-up: scale not given: the % may be the effect or the level left. The note with it: route intraperitoneal. The method in brief: as §1

Take `COc1cc(OC)cc(C(=N)NCCCCCCCCCCCCNC(=N)c2cc(OC)cc(OC)c2)c1.Cl.Cl`: the Activity in the experiment on Plasmodium vinckei [1] came to 20%. Moreover, the 50% effect level in the experiment with Plasmodium vinckei [2] (ED50) was put at a dose of 5 mg/kg. This molecule yielded an IC50 in the experiment with Plasmodium falciparum of 0.039 µM.

Regarding `COc1cccc(C(=N)NCCCCCCCCCCCCNC(=N)c2cccc(OC)c2)c1.Cl.Cl`, the Activity in the experiment on Plasmodium vinckei [1] is 42%. This molecule also came in with a median effective dose (ED50) with Plasmodium vinckei [2] of 5 mg/kg. 0.0066 µM corresponded to half-maximal inhibition with Plasmodium falciparum (IC50).

The molecule `CC(C)C(=N)NCCCCCCCCCCCCNC(=N)C(C)C.Cl.Cl` displayed a median effective dose (ED50) in the experiment with Plasmodium vinckei [2] of 7 mg/kg. For the same molecule, in the experiment on Plasmodium falciparum, inhibition was half-maximal at 0.0102 µM (IC50).

`CCC(=N)NCCCCCCCCCCCCNC(=N)CC.Cl.Cl`: in the experiment on Plasmodium vinckei [2], the ED50 was > 10 mg/kg. In the experiment on Plasmodium falciparum, this molecule had a half-inhibitory concentration (IC50) of 0.018 µM.

Take `COc1ccc(C(=N)NCCCCCCCCCCCCNC(=N)c2ccc(OC)cc2)cc1.Cl.Cl`: the ED50 in the experiment on Plasmodium vinckei [2] was > 20 mg/kg. Moreover, in the experiment on Plasmodium falciparum, the IC50 worked out at 0.0265 µM.

In the experiment with Plasmodium vinckei [2], `Cl.Cl.NC(=O)NCCCCCCCCCCCCNC(N)=O` registered an ED50 of 8.5 mg/kg. In addition, the IC50 in the experiment on Plasmodium falciparum was found to be 0.00915 µM.

In the experiment with Plasmodium vinckei [2], `COc1ccccc1C(=N)NCCCCCCCCCCCCNC(=N)c1ccccc1OC.Cl.Cl` yielded a 50% effective dose (ED50) of 12 mg/kg. Further, in the experiment on Plasmodium falciparum, half-maximal inhibition (IC50) required 0.0245 µM.

On to `Cc1ccc(C(=N)NCCCCCCCCCCCCNC(=N)c2ccc(C)cc2)cc1.Cl.Cl`, for which the ED50 in the experiment with Plasmodium vinckei [2] was 3.1 mg/kg. Further, the IC50 with Plasmodium falciparum turned out to be 0.01 µM.

`N=C(NCCCCCCCCCCCCNC(=N)c1ccc([N+](=O)[O-])cc1)c1ccc([N+](=O)[O-])cc1`: inhibition in the experiment on Plasmodium falciparum was half-maximal at 0.52 µM (IC50).

On to `Cl.Cl.N=C(NCCCCCCCCCCCCNC(=N)c1ccc(N)cc1)c1ccc(N)cc1`, for which the Activity with Plasmodium vinckei [1] is listed as 58%. This molecule yielded a median effective dose (ED50) in the experiment on Plasmodium vinckei [2] of 2.2 mg/kg. Also, the concentration for half-maximal inhibition (IC50) in the experiment on Plasmodium falciparum amounted to 0.014 µM.

Take `Cl.Cl.N=C(NCCCCCCCCCCCCNC(=N)c1ccccc1)c1ccccc1`: in the experiment with Plasmodium vinckei [2], the median effective dose (ED50) is > 10 mg/kg. For the same molecule, 0.0135 µM corresponded to half-maximal inhibition in the experiment on Plasmodium falciparum (IC50).

The molecule `Cl.Cl.N=C(NCCCCCCCCCCCCNC(=N)C1CC1)C1CC1` had a 50% effective dose (ED50) with Plasmodium vinckei [2] of 5 mg/kg. In the experiment on Plasmodium falciparum, this molecule had an IC50 of 0.016 µM.

As to `CC(=N)NCCCCCCCCCCCCNC(C)=N.Cl.Cl`, the ED50 in the experiment on Plasmodium vinckei [2] is 3.1 mg/kg.

`COc1ccc(C(=N)NCCCCCCCCCCCCNC(=N)c2ccc(OC)c(OC)c2)cc1OC.Cl.Cl`: the median effective dose (ED50) in the experiment on Plasmodium vinckei [2] was > 5 mg/kg. In the experiment with Plasmodium falciparum, this molecule returned an IC50 of 0.0067 µM. In addition, the Activity in the experiment on Plasmodium vinckei [3] came to 40%.

In turn, `Cl.Cl.N=C(NCCCCCCCCCCCCNC(=N)c1ccc2c(c1)OCO2)c1ccc2c(c1)OCO2` yielded an ED50 in the experiment with Plasmodium vinckei [2] of 12 mg/kg. Besides, 0.0555 µM corresponded to half-maximal inhibition in the experiment on Plasmodium falciparum (IC50).

Take `N=C(NCCCCCCCCCCCCNC(=N)c1ccc(C(F)(F)F)cc1)c1ccc(C(F)(F)F)cc1`: in the experiment on Plasmodium falciparum, half-maximal inhibition (IC50) required 0.455 µM.

In the case of `N=C(NCCCCCCCCCCCCNC(=N)c1ccco1)c1ccco1`, the IC50 with Plasmodium falciparum turned out to be 0.715 µM.

By ED50 is commonly meant the midpoint of the dose-response relation. For orientation: IC50 means the concentration needed to halve the response being measured.
